Values after ≈ are worked out from the molar mass of the structure shown.
Columns and labels:
Leishmania infantum = assay: WHO-TDR: Leishmaniasis; format: functional, organism-based, Mus musculus; conditions: Macrophage
Summary of the method: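 Antiparasitic potency, reported as IC50, was measured against intracellular Leishmania infantum amastigotes. The parasite strain was MHOM/MA(BE)/67, and murine peritoneal macrophages served as host cells for the screen of a 10,000-compound diverse library from Life Chemicals.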

Onchocerca ochengi = assay: WHO-TDR: Onchocerciasis; format: functional; set-up: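 at 12.5 µM on microfilariae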
Summary of the method: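 Microfilariae of Onchocerca ochengi or Onchocerca lienalis, animal pathogens standing in for the human parasite, were exposed to compounds in a whole-organism screen. The compounds came from a 10,000-compound diverse Life Chemicals library filtered for drug-likeness and reactive groups. Results are expressed as percent inhibition and IC50.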

[1] = WHO-TDR: Cytotoxicity; format: toxicity, cell-based; conditions: human, MRC5 cells
Plasmodium falciparum K1 = assay: WHO-TDR: Malaria; format: functional, organism-based, Homo sapiens; conditions: Erythrocyte
Summary of the method: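 Antiplasmodial potency, expressed as IC50, was measured in a whole-organism assay on intra-erythrocytic Plasmodium falciparum K1 in human red blood cells. The screened library held 10,000 diverse compounds from Life Chemicals.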

Schistosoma mansoni = assay: WHO-TDR: Schistosomiasis; format: functional; set-up: concentration or dose not given beside the values
Summary of the method: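 In this whole-organism assay, larval and/or adult worms of Schistosoma mansoni (Puerto Rican strain) were exposed to compounds from a diverse Life Chemicals library of 10,000 members. A reference drug served as positive control. Activity is stated as percent inhibition and IC50.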

Trypanosoma cruzi = assay: WHO-TDR: Chagas disease; format: functional, organism-based, Homo sapiens; conditions: MRC5
Summary of the method: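 Intracellular amastigotes of the Trypanosoma cruzi Tulahuen CL2 beta-galactosidase strain, grown in MRC-5SV2 human lung fibroblast host cells, were tested in a whole-organism screen. The compounds came from a 10,000-member diverse Life Chemicals library that had been filtered for drug-likeness and reactive groups. Previously published standard procedures were followed, with a reference drug as positive control, and potency is reported as IC50.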

Brugia malayi = assay: WHO-TDR: Lymphatic Filariasis; format: functional; set-up: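 tested at 10 µM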
Summary of the method: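 In a whole-organism assay, Brugia malayi microfilariae were screened against a diverse Life Chemicals library that had been filtered for drug-likeness and reactive groups. That library comprised 10,000 compounds. Activity is expressed as percent inhibition and as IC50.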

[2] = tested on: Trypanosoma brucei brucei; assay: WHO-TDR: Human African Trypanosomiasis (HAT); format: functional, organism-based; conditions: Squib-427
Summary of the method: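 Antiparasitic potency is reported as IC50. The screen covered 10,000 compounds from a diverse Life Chemicals library, filtered for drug-likeness and reactive groups, tested on whole bloodstream-form Trypanosoma brucei of the Squib 427 strain.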

Row | Structure (SMILES) | IC50 (Leishmania infantum) | % Inhibition (Onchocerca ochengi) | IC50 [1] | IC50 (Plasmodium falciparum K1) | % Inhibition (Schistosoma mansoni) | IC50 (Trypanosoma cruzi) | % Inhibition (Brugia malayi) | IC50 [2]
1 | O=C(CCCn1nc(-c2ccccc2)ccc1=O)N1CCN(c2ccccc2F)CC1 | > 12.6 µg/mL | 100% | > 12.6 µg/mL | > 12.6 µg/mL | 25% | 3.81 µg/mL (≈ 9.07 µM) | 0% | 4.04 µg/mL (≈ 9.6 µM)
2 | O=C(NCCNc1ccc(Nc2ccccn2)nn1)c1cccc(C(F)(F)F)c1 | > 12.1 µg/mL | 100% | 10.1 µg/mL (≈ 25 µM) | 5.09 µg/mL (≈ 12.6 µM) | 0% | > 12.1 µg/mL | 50% | 6.4 µg/mL (≈ 15.9 µM)
3 | CS(=O)(=O)c1ccccc1C(=O)Nc1nc(-c2cc3ccccc3o2)cs1 | > 12 µg/mL | 100% | 5.25 µg/mL (≈ 13.2 µM) | > 12 µg/mL | 0% | 4.3 µg/mL (≈ 10.8 µM) | 0% | 4.02 µg/mL (≈ 10.1 µM)
4 | Cn1ccnc1N1CCN(CC(=O)Nc2ccccc2C(F)(F)F)CC1 | 0.357 µg/mL (≈ 0.972 µM) | 0% | > 11 µg/mL | > 11 µg/mL | 0% | > 11 µg/mL | 0% | > 11 µg/mL
5 | O=C(CCc1csc(NC(=O)c2ccco2)n1)Nc1ccc(Cl)cc1 | > 11.3 µg/mL | 100% | > 11.3 µg/mL | > 11.3 µg/mL |  | 3.67 µg/mL (≈ 9.77 µM) | 0% | > 11.3 µg/mL
6 | O=C(Cc1csc(Nc2ccccc2)n1)NCCc1c[nH]c2ccccc12 | > 11.3 µg/mL | 100% | > 11.3 µg/mL | > 11.3 µg/mL |  | > 11.3 µg/mL | 20% | > 11.3 µg/mL
7 | COc1ccc(CC(=O)Nc2ccc(SC)nn2)cc1 | > 8.68 µg/mL | 100% | > 8.68 µg/mL | > 8.68 µg/mL |  | > 8.68 µg/mL | 0% | > 8.68 µg/mL
8 | COc1ccc(NC(=O)Nc2cccc(-c3csc4nc(C)cc(=O)n34)c2)cc1 | 0.395 µg/mL (≈ 0.972 µM) | 0% | > 12.2 µg/mL | > 12.2 µg/mL |  | > 12.2 µg/mL | 0% | 4.04 µg/mL (≈ 9.95 µM)
9 | O=C(Cc1csc(Nc2ccc(F)cc2)n1)N1CCN(c2ncccn2)CC1 | > 12 µg/mL | 100% | > 12 µg/mL | > 12 µg/mL |  | 5.13 µg/mL (≈ 12.9 µM) | 20% | > 12 µg/mL
10 | Cc1nc2scc(-c3cccc(NC(=O)NC4CCCCC4)c3)n2c(=O)c1C | > 11.9 µg/mL | 100% | > 11.9 µg/mL | > 11.9 µg/mL |  | 3.54 µg/mL (≈ 8.93 µM) | 0% | 4.05 µg/mL (≈ 10.2 µM)
11 | COc1ccccc1CC(=O)c1ccc(O)c(CN2CCCC(C)C2)c1O (configuration not stated) | > 11.1 µg/mL | 0% | > 11.1 µg/mL | 0.343 µg/mL (≈ 0.928 µM) |  | > 11.1 µg/mL | 0% | 3.63 µg/mL (≈ 9.83 µM)
12 | O=C(Cc1csc(Nc2cccc(Cl)c2)n1)NCc1ccccn1 | 2.55 µg/mL (≈ 7.11 µM) | 100% | 1.76 µg/mL (≈ 4.91 µM) | > 10.8 µg/mL |  | 1.71 µg/mL (≈ 4.75 µM) | 0% | > 10.8 µg/mL
13 | CC(=O)NCCNc1ccc(Nc2cc(C)ccn2)nn1 | > 8.59 µg/mL | 100% | 6.36 µg/mL (≈ 22.2 µM) | 5.28 µg/mL (≈ 18.4 µM) |  | > 8.59 µg/mL | 0% | > 8.59 µg/mL
14 | O=C(NCCNc1ccc(Nc2cccnc2)nn1)c1cccc(C(F)(F)F)c1 | > 12.1 µg/mL | 100% | > 12.1 µg/mL | 9.79 µg/mL (≈ 24.3 µM) |  | > 12.1 µg/mL | 0% | > 12.1 µg/mL
15 | Cc1cc(NS(=O)(=O)c2c(C)noc2C)n(C2CCS(=O)(=O)C2)n1 (configuration not stated) | > 11.2 µg/mL | 100% | > 11.2 µg/mL | > 11.2 µg/mL |  | > 11.2 µg/mL | 0% | > 11.2 µg/mL
16 | CCCCOc1ccc(C(=O)N2CCN(c3cc(OC)nc(OC)n3)CC2)cc1 | > 12 µg/mL | 100% | > 12 µg/mL | > 12 µg/mL |  | > 12 µg/mL | 0% | > 12 µg/mL
17 | O=S(=O)(c1ccccc1)N1CCN(c2ccc(Nc3ccncc3)nn2)CC1 | 0.385 µg/mL (≈ 0.971 µM) | 0% | > 11.9 µg/mL | > 11.9 µg/mL |  | > 11.9 µg/mL | 0% | > 11.9 µg/mL

Row | Structure (SMILES) | IC50 (Leishmania infantum) | % Inhibition (Onchocerca ochengi) | IC50 [1] | IC50 (Plasmodium falciparum K1) | % Inhibition (Schistosoma mansoni) | IC50 (Trypanosoma cruzi) | % Inhibition (Brugia malayi) | IC50 [2]
18 | O=C(Cc1csc(Nc2ccc(OC(F)(F)F)cc2)n1)NCC1CCCO1 (configuration not stated) | > 12 µg/mL | 100% | > 12 µg/mL | > 12 µg/mL |  | 5.45 µg/mL (≈ 13.6 µM) | 20% | > 12 µg/mL
19 | O=C(CCc1csc(NC(=O)c2cccs2)n1)Nc1nc2ccccc2s1 | 4.03 µg/mL (≈ 9.71 µM) | 100% | > 12.4 µg/mL | > 12.4 µg/mL |  | > 12.4 µg/mL | 0% | > 12.4 µg/mL
20 | COc1cccc(-c2cn3c(C(=O)N4CCN(c5ccccc5OC)CC4)csc3n2)c1 | 6.97 µg/mL (≈ 15.5 µM) | 100% | 2.13 µg/mL (≈ 4.76 µM) | > 13.5 µg/mL |  | 6.97 µg/mL (≈ 15.5 µM) | 0% | > 13.5 µg/mL
21 | CCSc1nnc(NC(=O)c2cc(=O)c(OCc3ccc(F)cc3)cn2C)s1 | > 12.6 µg/mL | 100% | > 12.6 µg/mL | > 12.6 µg/mL |  | > 12.6 µg/mL | 0% | > 12.6 µg/mL
22 | O=C(CCc1csc(NC(=O)c2ccco2)n1)NCc1c(F)cccc1F | > 11.7 µg/mL | 100% | > 11.7 µg/mL | > 11.7 µg/mL |  | > 11.7 µg/mL | 0% | > 11.7 µg/mL
23 | O=S(=O)(c1cccc(Cl)c1)N1CCN(c2ccc(Nc3ccncc3)nn2)CC1 | > 12.9 µg/mL | 100% | 12.9 µg/mL (≈ 30 µM) | 5.77 µg/mL (≈ 13.4 µM) |  | 3.98 µg/mL (≈ 9.24 µM) | 0% | 4.24 µg/mL (≈ 9.83 µM)
24 | CC(C)(C)c1ccc(C(=O)N2CCN(c3ccc(Nc4ccncc4)nn3)CC2)cc1 | 4.04 µg/mL (≈ 9.71 µM) | 100% | 3.49 µg/mL (≈ 8.39 µM) | 3.68 µg/mL (≈ 8.84 µM) |  | 4.1 µg/mL (≈ 9.85 µM) | 0% | 4 µg/mL (≈ 9.6 µM)
25 | COc1ccc(C)cc1S(=O)(=O)N1CCN(c2ccc(Nc3cccnc3)nn2)CC1 | 4.28 µg/mL (≈ 9.71 µM) | 100% | 10.3 µg/mL (≈ 23.4 µM) | > 13.2 µg/mL |  | 3.89 µg/mL (≈ 8.83 µM) | 0% | > 13.2 µg/mL
26 | CSc1ccccc1NC(=O)CCc1csc(NC(=O)c2cccs2)n1 | 12.1 µg/mL (≈ 30 µM) | 100% | > 12.1 µg/mL | > 12.1 µg/mL |  | 5.38 µg/mL (≈ 13.3 µM) | 0% | 4.15 µg/mL (≈ 10.3 µM)
27 | COc1ccc(-c2cn3c(CCC(=O)NCCc4c[nH]c5ccccc45)csc3n2)cc1 | > 13.3 µg/mL | 100% | > 13.3 µg/mL | 13.3 µg/mL (≈ 30 µM) |  | 2.66 µg/mL (≈ 5.99 µM) | 20% | 0.382 µg/mL (≈ 0.859 µM)
28 | COc1ccc(-c2cn3c(C(=O)Nc4ccc(F)cc4F)csc3n2)cc1 | > 11.6 µg/mL | 100% | > 11.6 µg/mL | > 11.6 µg/mL |  | > 11.6 µg/mL | 0% | > 11.6 µg/mL
29 | FC(F)(F)c1ccc(Nc2ncnc3[nH]ncc23)cc1 | > 8.38 µg/mL | 100% | > 8.38 µg/mL | > 8.38 µg/mL |  | 2.72 µg/mL (≈ 9.73 µM) | 0% | 3.19 µg/mL (≈ 11.4 µM)
30 | COc1ccc(-c2cn3c(C(=O)Nc4cc(C)on4)csc3n2)cc1 | > 10.6 µg/mL | 100% | > 10.6 µg/mL | > 10.6 µg/mL |  | > 10.6 µg/mL | 0% | > 10.6 µg/mL
31 | CCC(Sc1ccc(NC(=O)c2cccc(F)c2)nn1)C(=O)OC (configuration not stated) | > 10.5 µg/mL | 100% | 9.15 µg/mL (≈ 26.2 µM) | > 10.5 µg/mL |  | > 10.5 µg/mL | 0% | > 10.5 µg/mL
32 | Cc1nc2scc(-c3cccc(NS(C)(=O)=O)c3)n2c(=O)c1C | > 10.5 µg/mL | 100% | > 10.5 µg/mL | > 10.5 µg/mL |  | > 10.5 µg/mL | 0% | > 10.5 µg/mL
33 | Cc1noc(C)c1S(=O)(=O)Nc1cccc(-c2csc3nc(C)c(C)c(=O)n23)c1 | 0.418 µg/mL (≈ 0.971 µM) | 0% | > 12.9 µg/mL | > 12.9 µg/mL |  | > 12.9 µg/mL | 0% | > 12.9 µg/mL
34 | COc1ccc(-c2cn3c(C(=O)Nc4ccccc4F)csc3n2)cc1 | > 11 µg/mL | 100% | > 11 µg/mL | > 11 µg/mL |  | > 11 µg/mL | 0% | > 11 µg/mL
